Source: PubChem
A selection: hits, their analogues and other compounds. The true share with any hit is near 2.3%.
PAFAH1B3 inh: inhibitors of human PAFAH1B3; Q15102; hit rate 0.28% among 340,000; AID 492972; inhibition, % at 3.39 µM; recombinant PAFAH1B3, FP-rhodamine probe, fluorescence polarization;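 active means inhibition above the screen-wide average of all tested compounds plus 3 SD, cut at about 25% in these data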;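 further: 0% = enzyme with DMSO only and 100% = wells lacking PAFAH1B3 protein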
PAFAH2 FP inh: inhibitors of human PAFAH2. Q99487. recombinant PAFAH2, FP-rhodamine activity probe, fluorescence polarization. inhibition, % at 3.39 µM. hit rate 0.99% among 340,000;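 active means inhibition above the mean over all tested compounds plus 3 SD, cut at about 30% in these data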;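 further: inhibitors block probe labeling of enzyme so polarization drops; 0% = enzyme with DMSO and 100% = wells lacking PAFAH2 protein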
Apaf1 inhib: inhibitors of human Apaf-1 apoptosome; reconstituted apoptosome caspase-3 activity, DEVD-Rh110 fluorescence; inhibition, % at 20 µM; hit rate 0.71% among 330,000; AID 489030; active means inhibition of at least 40% at 20 µM;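 further: plate controls were DMSO wells for no effect and DEVD-CHO caspase inhibitor wells for full effect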
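detection = Rh110 fluorescence intensity | test system = biochemical Apaf-1 apoptosome reconstitution | also added = cytochrome c and DEVD-Rh110 substrate | schedule = 30 min plus 50 min, RT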
PAFAH1B2 FP inh: blocks human PAF acetylhydrolase 1b catalytic subunit 2; AID 492953; inhibition, % at 3.39 µM; recombinant PAFAH1B2, FP-rhodamine activity probe, fluorescence polarization; hit rate 1.2% among 340,000;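 active means inhibition above the mean of all tested compounds plus 3 SD, cut at about 24% in these data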;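 further: 0% = enzyme with DMSO and 100% = wells lacking PAFAH1B2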
TDP2 inh: TDP2 (human) inhibition, absorbance primary screen. recombinant TDP2, T5PNP hydrolysis, p-nitrophenol absorbance 415 nm. inhibition, % at 12.8 µM. hit rate 0.34% among 370,000. AID 720702;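 active means inhibition above the mean of all tested compounds plus 3 SD, set per campaign, cut at about 25% in these data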;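 further: 0% = DMSO with enzyme and 100% = buffer with substrate but no TDP2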
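System: recombinant human TDP2 / Amount: 120 nM TDP2 per well / Also added: 5 mM T5PNP chromogenic substrate / Doses: 12.8 µM single point, 1% DMSO / Incubation: 2 h at 37 °C / Detection: p-Nitrophenol epi absorbance / Evaluation: % inhibition relative to enzyme-containing and enzyme-free wells / Repeats: singlicate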
TDP2 confirm: human TDP2 inhibition, confirmation; shares compounds with TDP2 inh; recombinant human TDP2, absorbance read-out; inhibition, % at 12.8 µM; hit rate 22% among 1,100; AID 743263; in the data active means inhibition above about 25%;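 further: 0% = vehicle with enzyme and 100% = no enzyme buffer only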
* marks the source's active call; other numbers are inactive results; · = no result given.

SMILES	PAFAH1B3 inh	PAFAH2 FP inh	Apaf1 inhib	PAFAH1B2 FP inh	TDP2 inh	TDP2 confirm
Cc1[nH]c2ccccc2c1C(=O)CN1C(=O)C(=O)N(C2CCCC2)C1=O	8	0	15	-2	26*	4
O=C(Nc1nc2ncccn2c1-c1ccccc1)c1ccccc1	·	·	·	·	-2	·
COc1ccc(C(CNC(=O)c2cccc(NS(=O)(=O)c3ccccc3)c2)N(C)C)cc1 (stereo unspecified)	6	2	3	-1	0	·
COc1ccc(N2C(=O)CC(Nc3ccc(N4CCOCC4)cc3)C2=O)c(OC)c1 (stereo unspecified)	2	3	3	2	25*	7
CN1C(=O)/C(=C/c2ccc(C(=O)Nc3ccc(O)cc3C(=O)O)cc2)SC1=S	15	2	35	7	28*	6
COc1ccc(OC)c(CN(CC(F)(F)F)S(=O)(=O)c2ccccc2Br)c1	·	·	·	·	5	·
Nn1cnnc1N/N=C/c1ccc(Cl)c([N+](=O)[O-])c1	10	4	3	5	75*	37*
Cc1cccn2c(=O)c3cc(C(=O)NC4CCCC4)c(=N)n(Cc4ccc(F)cc4)c3nc12	4	5	26	1	3	·
COc1cccc(-c2cc(=O)[nH][nH]2)c1	9	-1	24	9	77*	0
COCCn1cnc2c1c(=O)n(CC(=O)NC(=O)NC(C)(C)C)c(=O)n2Cc1ccccc1	0	6	·	5	39*	2
COc1ccc(-c2cc(C(F)(F)F)nc(N3CCOCC3)n2)cc1	-1	3	9	0	14	·
Cc1cccc(S(=O)(=O)Nc2cccc3c2C(=O)c2ccccc2-3)c1	2	5	22	6	-10	·
O=S(=O)(NC1CCSc2ccccc21)c1ccc(Cl)nc1 (stereo unspecified)	3	7	7	8	28*	-1
CC(=O)c1ccc(OCc2cc(C(=O)NC(C)Cc3ccccn3)no2)cc1 (stereo unspecified)	-1	6	-2	7	30*	5
C[C@@H]1CCN(C2CC2)S(=O)(=O)c2ccc(N3CCC[C@H]3C)cc2O1	·	·	·	·	1	·
O=S(=O)(c1ccc(S(=O)(=O)N2CCC(O)CC2)cc1)N1CCCC1	9	6	1	3	25*	2
COc1ccc(OC)c(C2C(C#N)=C(N)Oc3c2c(C)nn3-c2ccc(C)cc2)c1 (stereo unspecified)	1	5	12	0	60*	9
Cc1ccc(S(=O)(=O)N2CCN(C(=O)c3cccn3C)CC2)cc1	·	·	·	·	12	·
O=C(O)COc1ccccc1/C=N/NC(=O)CN1CCN(Cc2ccccc2Cl)CC1	6	2	-7	4	0	·
Cc1ccc(/C=N/Nc2nncn2N)cc1	18	-3	-4	5	78*	2
CCOP(=O)(OCC)C(NC(=O)Nc1ccc(Cl)cc1)C(N)=O (stereo unspecified)	5	0	-1	-2	45*	-5
O=C(c1cccnc1)N1CCN(Cc2ccc3ccccc3c2)CC1	4	6	1	1	31*	0
O=C(Oc1ccc2ccc(=O)oc2c1)C1CCCCC1	0	3	10	-1	-3	·
CC/C=C\[C@H](O)[C@H](O)C1=C(C)C(=O)[C@]2(O1)C(=O)N[C@@](OC)(C(=O)c1ccccc1)[C@@H]2O	·	·	·	·	4	·
Cc1nnc(SCC(=O)Nc2cc(-c3cc(C)c(C)cc3C)nn2-c2ccccc2)s1	1	-1	19	-4	-3	·
SMILES	PAFAH1B3 inh	PAFAH2 FP inh	Apaf1 inhib	PAFAH1B2 FP inh	TDP2 inh	TDP2 confirm
Cc1ccc(-n2c(SCc3cccc4ccccc34)nnc2-c2ccccn2)cc1	·	·	·	·	-9	·
O=C(COC(=O)c1ccccc1F)NNC(=O)c1ccccc1	10	-1	-4	8	-7	·
CN1Cc2nnn(CC3CCCCC3)c2-c2ccccc2S1(=O)=O	·	·	·	·	-9	·
O=C(CN1CCN(Cc2ccccc2)CC1)N/N=C\c1ccccc1[N+](=O)[O-]	·	·	·	·	-12	·
CCN(C)c1nc(C)nc2c1nnn2Cc1ccccc1	·	·	·	·	1	·
Cc1nc(NC(=O)COc2ccccc2)sc1C(=O)Nc1cccc(Cl)c1	3	-3	14	-1	27*	-17
CC1=NN(c2ccccc2)C(=O)C1N=Nc1ccc(N)cc1 (stereo unspecified)	-6	1	23	3	29*	-1
NC(=S)N=Nc1c(O)cc(O)c2[nH]c(=O)ccc12	62*	51*	·	51*	52*	44*
CC(C)C(=O)Nc1nnc(SCC(=O)NC2CCCC2)s1	5	1	-7	3	33*	-3
CC(c1ccc(NC(=O)OC(C)(C)C)cc1)c1cn(C)c2ccccc12 (stereo unspecified)	·	·	·	·	-7	·
Cc1ccc(C(=O)NC(=S)Nc2c(C)ccc3nsnc23)cc1	13	2	15	2	-3	·
CCOc1ccc2nc(SCC(=O)NCC3CCCO3)c(C#N)cc2c1 (stereo unspecified)	6	2	10	7	27*	-2
CC1=NN(c2ccc(Cl)cc2)C(=O)C1	2	14	39	3	58*	6
Cc1cc(C)n(-c2ncc3c(n2)N(CCO)CCOC3=O)n1	0	0	-8	0	8	·
COc1ccc(/C=C2\SC(=S)N(CCC(=O)Nc3ccccc3C(=O)O)C2=O)cc1	8	1	14	-4	-14	·
Cc1ccc(OCCOc2cccc3ccc(C)nc23)c([N+](=O)[O-])c1	-4	0	0	5	25*	10
CCOC(=O)C1(C(=O)OCC)N=C(c2ccccc2)C=C1c1ccccc1	·	·	·	·	-3	·
CCc1ccc(CNCC(=O)N2CCC3(CC2)OCCO3)s1	·	·	·	·	-6	·
CCOC(=O)c1c(S(=O)(=O)NCC(=O)Nc2ccccc2F)c(C)n(C)c1C	5	2	7	2	25*	7
COc1ccc(N2CCN(CC(=O)N3c4ccccc4CC3C)CC2)cc1 (stereo unspecified)	5	-3	-1	8	26*	10
Cc1nnc(N/N=C/c2cc([N+](=O)[O-])c(N3CCC(C)CC3)cc2N2CCC(C)CC2)n1N	6	4	34	6	53*	-14
Cc1ccc(S(=O)(=O)Nc2ccc(O)c3ccccc23)c(C)c1	7	11	·	7	29*	10
N#Cc1ccc(OCc2ccc(C(=O)O)o2)cc1	4	4	6	2	26*	2
COc1ccc(/C=N/Nc2nnc(C)n2N)cc1OC(C)=O	-7	-6	5	4	42*	9
COC(=O)c1cccc(C(=O)N2CCCC(C(=O)c3ccccc3OC)C2)c1 (stereo unspecified)	1	-4	-4	4	-2	·
CN(C)S(=O)(=O)c1ccc(N2CCCC2)c(C(=O)Nc2ccccc2N2CCOCC2)c1	2	4	·	-1	3	·
CCCc1cc(=O)[nH]c(SCC(=O)Nc2ccc(C)cc2)n1	5	4	-5	5	13	·
C[C@@H]1CNC(=O)c2c(C(=O)N3CCN(c4ccccc4)CC3)ncn21	·	·	·	·	-6	·
COc1cc(/C=C2\SC(=S)N(N3CCOCC3)C2=O)ccc1O	-29	-59	-8	-14	2	·
